Measured values as given in publication PMC4280364 (ChemMedChem, 2014).

Tests used:
D1-active mutant (E578Q) [1] = target: T1, D1-active mutant (E578Q) (Homo sapiens, UniProt P55072, E578Q); assay: ATPase assay, D1-active Walker B mutant; format: biochemical
Outline: (§1)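 Human p97 (WT or the Walker B mutant named), 25 nM monomer, in 50 mM Tris pH 7.4, 20 mM MgCl2, 1 mM EDTA, 0.5 mM TCEP, 0.01% Triton X-100 and 200 μM ATP. An initial 4-dose titration (30, 10, 3.3, 1.1 μM) was run in triplicate, then an 8-dose titration (30 down to 0.04 μM, plus 0). ATPase activity was read with Biomol Green reagent.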

D1-active mutant (E578Q) [2] = target: T1, D1-active mutant (E578Q); details: previous studies of the authors; cited from earlier work
wild-type p97 = wild-type p97 (Homo sapiens, UniProt P55072); assay: ATPase assay, wild type p97; format: biochemical
Sequence of wild-type p97 (P55072 whole entry): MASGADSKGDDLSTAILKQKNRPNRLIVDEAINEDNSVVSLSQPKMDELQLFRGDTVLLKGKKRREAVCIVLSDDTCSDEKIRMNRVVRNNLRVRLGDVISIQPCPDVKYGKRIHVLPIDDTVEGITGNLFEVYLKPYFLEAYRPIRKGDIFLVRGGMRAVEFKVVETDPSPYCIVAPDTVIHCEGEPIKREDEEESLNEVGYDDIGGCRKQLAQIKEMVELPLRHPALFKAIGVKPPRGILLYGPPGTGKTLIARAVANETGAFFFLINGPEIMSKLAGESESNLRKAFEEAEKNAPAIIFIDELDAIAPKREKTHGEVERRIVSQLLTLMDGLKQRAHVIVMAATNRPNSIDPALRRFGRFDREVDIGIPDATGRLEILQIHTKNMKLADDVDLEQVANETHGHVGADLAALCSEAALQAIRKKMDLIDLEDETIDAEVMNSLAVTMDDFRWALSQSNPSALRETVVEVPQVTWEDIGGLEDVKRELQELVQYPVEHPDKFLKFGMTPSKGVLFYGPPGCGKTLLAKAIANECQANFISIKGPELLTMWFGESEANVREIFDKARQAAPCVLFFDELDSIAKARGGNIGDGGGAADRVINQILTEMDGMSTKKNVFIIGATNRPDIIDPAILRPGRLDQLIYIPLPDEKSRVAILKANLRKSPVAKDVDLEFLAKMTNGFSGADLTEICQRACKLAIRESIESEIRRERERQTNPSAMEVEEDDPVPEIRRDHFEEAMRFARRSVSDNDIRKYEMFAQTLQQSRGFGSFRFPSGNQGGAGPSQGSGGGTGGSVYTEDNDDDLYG
Outline: as §1

p97-p47 complex [3] = target: T2, p97-p47 complex (Homo sapiens, UniProt P55072); assay: ATPase assay, p97-p47 complex; format: biochemical
T2 sequence (P55072 whole entry): as above
T2 sequence (Q9UNZ2 whole entry partner): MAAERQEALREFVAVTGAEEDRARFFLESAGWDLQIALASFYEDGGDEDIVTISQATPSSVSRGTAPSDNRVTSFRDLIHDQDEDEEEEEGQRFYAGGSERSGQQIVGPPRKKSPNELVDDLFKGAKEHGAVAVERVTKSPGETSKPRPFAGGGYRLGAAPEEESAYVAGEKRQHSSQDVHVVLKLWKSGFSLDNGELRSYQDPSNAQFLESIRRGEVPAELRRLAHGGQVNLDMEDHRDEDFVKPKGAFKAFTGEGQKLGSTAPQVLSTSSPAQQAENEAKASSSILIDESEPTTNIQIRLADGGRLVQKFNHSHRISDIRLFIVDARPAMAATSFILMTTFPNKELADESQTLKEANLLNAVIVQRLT
Outline: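 The p97-p47 complex was formed by adding p47 to 400 nM final with human p97 at 25 nM monomer. Buffer was 50 mM Tris pH 7.4, 20 mM MgCl2, 1 mM EDTA, 0.5 mM TCEP, 0.01% Triton X-100 and 200 μM ATP. Titrations were 4-dose in triplicate (30–1.1 μM), then 8-dose (30–0.04 μM, plus 0). Activity was detected with Biomol Green reagent.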

D2-active mutant (E305Q) = D2-active mutant (E305Q) (Homo sapiens, UniProt P55072, E305Q); assay: ATPase assay, D2-active Walker B mutant; format: biochemical
Sequence of D2-active mutant (E305Q) (P55072 whole entry E305Q): as the sequence (P55072 whole entry) above, with E305Q counted along it
Outline: as §1

p97-p47 complex [4] = target: T2, p97-p47 complex; details: cited from earlier work; for inhibition of the p97-p47 complex compared to p97 alone, in words: Figure 1 legend, earlier work of the authors; for fold decrease in potency caused by p47 (p97-p47 complex versus p97): previously found by the authors

T1 sequence (P55072 whole entry E578Q): as the sequence (P55072 whole entry) above, with E578Q counted along it

IC50 (wild-type p97)	IC50 (p97-p47 complex [3])	IC50 (D2-active mutant (E305Q))	fold increase of IC50 against the D2-active mutant (E305Q) compared to WT p97 (D2-active mutant (E305Q); 200 μM ATP)	selectivity toward the D2 domain (D2-active mutant (E305Q); D2 versus D1)	IC50 (D1-active mutant (E578Q) [1])	fold increase of IC50 against the D1-active mutant (E578Q) compared to WT p97 (D1-active mutant (E578Q) [1]; 200 μM ATP)	SMILES	domain selectivity D1 versus D2 (E578Q versus E305Q mutants), in words (D1-active mutant (E578Q) [1]; 8-dose titration, Figure 3 / Table S1)	domain selectivity D1 versus D2, in words (D1-active mutant (E578Q) [2])	inhibition of the p97-p47 complex compared to p97 alone, in words (p97-p47 complex [4])	fold decrease in potency caused by p47 (p97-p47 complex versus p97) (p97-p47 complex [4])
							Cc1cc(OCc2nnc(SC3CCCC3)n2-c2cccnc2)ccc1-c1ccc(S(C)(=O)=O)cc1 [NMS-873]	inhibited the ATPase activity of both the D1 and D2 domains	inhibit both the D1 and D2 ATPase domains		
5.4 µM	12.3 µM	7.6 µM	1.4 fold	3 fold	13.1 µM	2.4 fold	c1ccc(CNc2nc(NCc3ccccc3)c3ccccc3n2)cc1 [DBeQ, N2,N4-dibenzylquinazoline-2,4-diamine]		inhibit both the D1 and D2 ATPase domains		
							COc1cccc2c(NCc3ccccc3)nc(-n3c(N)nc4ccccc43)nc12 [ML240]		selectively inhibit D2	less inhibition of the p97-p47 complex	~ 50 fold
							c1ccc(CNc2nc(N3CCOc4ccccc43)nc3c2CCCC3)cc1 [ML241]		selectively inhibit D2	less inhibition of the p97-p47 complex	~ 50 fold
